In ChEMBL document CHEMBL1921722, “In vitro and in vivo evaluation of select kahalalide F analogs with antitumor and antifungal activities” (Bioorg Med Chem, 2011):
The source made the active and inactive calls. No cut-off for these calls is given here.

Legend:
[1] = system: BT-549; assay: Cytotoxicity against human BT549 cells assessed as cell growth at 8 uM by sulforhodamine B assay relative to control; type: functional; conditions: read-out: Activity
In short: (§1)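 Run at NCI in the DTP 60-cell-line human tumor panel by standard procedure. Compounds were first screened at a single concentration, then tested at five tenfold-spaced concentrations. GI50 is the concentration reducing treated-cell growth to half that of untreated controls; TGI is the concentration completely halting growth.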

[2] = system: UO-31; assay: Cytotoxicity against human UO31 cells assessed as cell growth at 80 uM by sulforhodamine B assay relative to control; type: functional; conditions: read-out: Activity
[3] = system: HL-60(TB); assay: Cytotoxicity against human HL-60(TB) cells assessed as cell growth at 8 nM by sulforhodamine B assay relative to control; type: functional; conditions: read-out: Activity
[4] = system: NCI-H322M; assay: Cytotoxicity against human NCI-H322M cells assessed as cell growth at 80 nM by sulforhodamine B assay relative to control; type: functional; conditions: read-out: Activity
[5] = system: MOLT-4; assay: Cytotoxicity against human MOLT4 cells assessed as cell growth at 8 nM by sulforhodamine B assay relative to control; type: functional; conditions: read-out: Activity
[6] = system: LOX IMVI; assay: Cytotoxicity against human LOXIMVI cells by sulforhodamine B assay; type: functional
In short: (§2)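 NCI Developmental Therapeutics Program 60-cell-line human tumor panel screen, run at NCI. A single-concentration pre-screen was followed by a five-concentration dose-response in 10-fold steps. GI50 is the concentration that reduces growth of treated cells to half that of untreated control cells. TGI is the concentration that completely halts growth.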

[7] = system: HOP-62; assay: Cytotoxicity against human HOP62 cells assessed as cell growth at 80 uM by sulforhodamine B assay relative to control; type: functional; conditions: read-out: Activity
[8] = system: OVCAR-8; assay: Cytotoxicity against human OVCAR8 cells assessed as cell growth at 80 uM by sulforhodamine B assay relative to control; type: functional; conditions: read-out: Activity
[9] = system: SNB-19; assay: Cytotoxicity against human SNB19 cells assessed as cell growth at 8 nM by sulforhodamine B assay relative to control; type: functional; conditions: read-out: Activity
[10] = system: SF-268; assay: Cytotoxicity against human SF268 cells assessed as cell growth at 8 uM by sulforhodamine B assay relative to control; type: functional; conditions: read-out: Activity
[11] = system: MDA-MB-231; assay: Cytotoxicity against human MDA-MB-231 cells assessed as cell growth at 80 nM by sulforhodamine B assay relative to control; type: functional; conditions: read-out: Activity
[12] = system: OVCAR-8; assay: Cytotoxicity against human OVCAR8 cells assessed as cell growth at 8 nM by sulforhodamine B assay relative to control; type: functional; conditions: read-out: Activity
[13] = system: EKVX; assay: Cytotoxicity against human EKVX cells assessed as cell growth at 800 nM by sulforhodamine B assay relative to control; type: functional; conditions: read-out: Activity
[14] = system: A549; assay: Cytotoxicity against human A549 cells assessed as cell growth at 800 nM by sulforhodamine B assay relative to control; type: functional; conditions: read-out: Activity; in short: as §1
[15] = system: A498; assay: Cytotoxicity against human A498 cells assessed as cell growth at 8 nM by sulforhodamine B assay relative to control; type: functional; conditions: read-out: Activity; in short: as §1
[16] = system: SF-268; assay: Cytotoxicity against human SF268 cells assessed as cell growth at 8 nM by sulforhodamine B assay relative to control; type: functional; conditions: read-out: Activity
[17] = system: MOLT-4; assay: Cytotoxicity against human MOLT4 cells assessed as cell growth at 80 nM by sulforhodamine B assay relative to control; type: functional; conditions: read-out: Activity
[18] = system: RPMI-8226; assay: Cytotoxicity against human RPMI8226 cells assessed as cell growth at 800 nM by sulforhodamine B assay relative to control; type: functional; conditions: read-out: Activity
[19] = system: SR; assay: Cytotoxicity against human SR cells assessed as cell growth at 80 nM by sulforhodamine B assay relative to control; type: functional; conditions: read-out: Activity
[20] = system: U-251; assay: Cytotoxicity against human U251 cells assessed as cell growth at 800 nM by sulforhodamine B assay relative to control; type: functional; conditions: read-out: Activity
[21] = system: M14; assay: Cytotoxicity against human M14 cells assessed as cell growth at 800 nM by sulforhodamine B assay relative to control; type: functional; conditions: read-out: Activity
[22] = system: PC-3; assay: Cytotoxicity against human PC3 cells assessed as cell growth at 80 uM by sulforhodamine B assay relative to control; type: functional; conditions: read-out: Activity
[23] = system: HOP-62; assay: Cytotoxicity against human HOP62 cells assessed as cell growth at 8 uM by sulforhodamine B assay relative to control; type: functional; conditions: read-out: Activity
[24] = Acute toxicity in ip dosed athymic nude mouse assessed as mortality after 24 days; type: organism-based; conditions: in vivo
In short: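 Female athymic nude mice, non-tumored; single IP injection, one mouse per dose level, 400, 200 and 100 mg/kg first, then 50, 25 and 12.5 mg/kg. Dose volume 0.1 ml/10 g body weight. Body weight and survival monitored; animals sacrificed on >20% weight loss or other significant toxicity.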

[25] = system: TK-10; assay: Cytotoxicity against human TK10 cells assessed as cell growth at 80 uM by sulforhodamine B assay relative to control; type: functional; conditions: read-out: Activity
[26] = system: OVCAR-4; assay: Cytotoxicity against human OVCAR4 cells assessed as cell growth at 8 nM by sulforhodamine B assay relative to control; type: functional; conditions: read-out: Activity
[27] = system: MOLT-4; assay: Cytotoxicity against human MOLT4 cells assessed as cell growth at 80 uM by sulforhodamine B assay relative to control; type: functional; conditions: read-out: Activity
[28] = system: HCC 2998; assay: Cytotoxicity against human HCC2998 cells assessed as cell growth at 8 uM by sulforhodamine B assay relative to control; type: functional; conditions: read-out: Activity
[29] = system: UACC-257; assay: Cytotoxicity against human UACC257 cells assessed as cell growth at 80 nM by sulforhodamine B assay relative to control; type: functional; conditions: read-out: Activity
[30] = system: RXF 393; assay: Cytotoxicity against human RXF393 cells assessed as cell growth at 8 uM by sulforhodamine B assay relative to control; type: functional; conditions: read-out: Activity
[31] = system: TK-10; assay: Cytotoxicity against human TK10 cells assessed as cell growth at 80 nM by sulforhodamine B assay relative to control; type: functional; conditions: read-out: Activity
[32] = system: T47D; assay: Cytotoxicity against human T47D cells assessed as cell growth at 80 nM by sulforhodamine B assay relative to control; type: functional; conditions: read-out: Activity
[33] = system: NCI-H522; assay: Cytotoxicity against human NCI-H522 cells by sulforhodamine B assay; type: functional; in short: as §2
[34] = system: SK-OV-3; assay: Cytotoxicity against human SKOV3 cells assessed as cell growth at 8 nM by sulforhodamine B assay relative to control; type: functional; conditions: read-out: Activity
[35] = system: SNB-19; assay: Cytotoxicity against human SNB19 cells by sulforhodamine B assay; type: functional; in short: as §2
[36] = system: HT-29; assay: Cytotoxicity against human HT-29 cells assessed as cell growth at 80 uM by sulforhodamine B assay relative to control; type: functional; conditions: read-out: Activity
[37] = system: HL-60(TB); assay: Cytotoxicity against human HL-60(TB) cells assessed as cell growth at 8 uM by sulforhodamine B assay relative to control; type: functional; conditions: read-out: Activity
[38] = system: NCI-H522; assay: Cytotoxicity against human NCI-H522 cells assessed as cell growth at 800 nM by sulforhodamine B assay relative to control; type: functional; conditions: read-out: Activity
[39] = system: SK-MEL-28; assay: Cytotoxicity against human SK-MEL-28 cells assessed as cell growth at 80 nM by sulforhodamine B assay relative to control; type: functional; conditions: read-out: Activity
[40] = system: Fusarium sp.; assay: Antimicrobial activity against Fusarium sp. by CLSI method; type: functional, organism-based
[41] = system: UO-31; assay: Cytotoxicity against human UO31 cells assessed as cell growth at 80 nM by sulforhodamine B assay relative to control; type: functional; conditions: read-out: Activity
[42] = system: BT-549; assay: Cytotoxicity against human BT549 cells assessed as cell growth at 80 uM by sulforhodamine B assay relative to control; type: functional; conditions: read-out: Activity; in short: as §1

Work on `C/C=C1\NC(=O)[C@H](Cc2ccccc2)NC(=O)[C@@H](C(C)C)NC(=O)[C@@H]([C@@H](C)CC)NC(=O)[C@H](NC(=O)[C@H](NC(=O)[C@H](CCCNCc2ccc(N3CCOCC3)cc2)NC(=O)[C@H]2CCCN2C(=O)[C@H](NC(=O)[C@@H](NC(=O)[C@@H](NC(=O)[C@H](NC(=O)CCCC(C)C)C(C)C)[C@@H](C)O)C(C)C)C(C)C)[C@@H](C)CC)[C@@H](C)OC(=O)[C@H](C(C)C)NC1=O` yielded a growth at 8 µM [1] of -66%, a growth at 80 µM [2] of -28% and a growth at 0.008 µM [3] of 94%. For the same compound, the growth at 0.08 µM [4] was 92%, the growth at 0.008 µM [5] was 103% and the GI50 [6] was 3.16 µM. For the same compound, the LC50 [6] was 57.5 µM, the TGI ([6]; read-out: pTGI (converted)) was 13.5 µM and the growth at 80 µM [7] was -55%. It also gave a growth at 80 µM [8] of 28%, a growth at 0.008 µM [9] of 95% and a growth at 8 µM [10] of -52%. The growth at 0.08 µM [11] was 97%, the growth at 0.008 µM [12] was 99% and the growth at 0.8 µM [13] was 53%. The growth at 0.8 µM [14] was -40%, the growth at 0.008 µM [15] was 96% and the growth at 0.008 µM [16] was 98%. For the same compound, the growth at 0.08 µM [17] was 95%, the growth at 0.8 µM [18] was 76% and the growth at 0.08 µM [19] was 106%. For the same compound, the growth at 0.8 µM [20] was 72%, the growth at 0.8 µM [21] was 102% and the growth at 80 µM [22] was -67%. It also gave a growth at 8 µM [23] of -70%, an MTD at 576 h [24] of 12.5 mg/kg and a growth at 80 µM [25] of -56%. It also gave a growth at 0.008 µM [26] of 103%, a growth at 80 µM [27] of 7% and a growth at 8 µM [28] of -81%. For the same compound, the growth at 0.08 µM [29] was 103%, the growth at 8 µM [30] was -47% and the growth at 0.08 µM [31] was 96%. For the same compound, the growth at 0.08 µM [32] was 89%, the GI50 [33] was 5.01 µM and the LC50 [33] was greater than 75.9 µM. For the same compound, the TGI ([33]; read-out: pTGI (converted)) was 33.1 µM, the growth at 0.008 µM [34] was 107% and the GI50 [35] was 1.35 µM. It also gave a TGI ([35]; read-out: pTGI (converted)) of 2.75 µM, a growth at 80 µM [36] of 8% and a growth at 8 µM [37] of -17%. The growth at 0.8 µM [38] was 101%, the growth at 0.08 µM [39] was 99% and the Activity [40] was “Active”. For the same compound, the growth at 0.08 µM [41] was 104% and the growth at 80 µM [42] was -49%.
